How the values were obtained:
[1] = biological target: NAD(P)H dehydrogenase [quinone] 1 (Mus musculus) (UniProt Q64669); assay: Induction of quinone reductase 1 activity in mouse Hepa-1c1c7 cells assessed as cell survival at 50 uM by MTT assay relative to control; assay type: cell-based
HEK293 [2] = assay: Inhibition of TNF-alpha-induced NFkappaB activation in human HEK293 cells assessed as cell survival at 50 uM after 6 hrs by luciferase assay relative to control; assay type: cell-based
MCF7 [3] = assay: Antiproliferative activity against human MCF7 cells assessed as survival at 50 uM after 72 hrs by SRB assay relative to control; assay type: functional; settings: MCF7, 72 h, read-out: Survival
Method in brief: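 MCF7 cells (1 × 10^4 per well) were plated onto compound and kept at 37°C, 5% CO2 for 72 h. Cells were fixed in 10% TCA for 30 min and stained with 0.4% SRB in 1% acetic acid for 30 min. Bound dye was dissolved in 10 mM Tris (pH 10.0) and read at 515 nm. Survival is given as % of DMSO-treated controls, screened at 50 μM.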

Aromatase = biological target: T1, Aromatase (Homo sapiens, UniProt P11511); assay: Inhibition of aromatase at 50 uM after 10 mins preincubation by plate reader relative to control
T1 sequence (P11511 whole entry): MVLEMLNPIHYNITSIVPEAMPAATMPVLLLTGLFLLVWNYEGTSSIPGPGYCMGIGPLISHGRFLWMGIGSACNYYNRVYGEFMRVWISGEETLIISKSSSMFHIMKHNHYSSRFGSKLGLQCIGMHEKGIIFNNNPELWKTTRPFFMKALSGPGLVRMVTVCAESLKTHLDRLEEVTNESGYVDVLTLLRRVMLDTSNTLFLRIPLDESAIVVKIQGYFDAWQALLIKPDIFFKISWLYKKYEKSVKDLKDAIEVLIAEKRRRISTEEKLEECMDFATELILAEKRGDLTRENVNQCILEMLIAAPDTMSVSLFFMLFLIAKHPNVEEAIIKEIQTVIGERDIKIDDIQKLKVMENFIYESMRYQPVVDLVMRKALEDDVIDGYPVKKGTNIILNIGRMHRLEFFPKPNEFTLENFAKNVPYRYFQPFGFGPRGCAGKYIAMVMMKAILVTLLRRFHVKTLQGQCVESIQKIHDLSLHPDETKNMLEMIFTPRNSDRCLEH
Method in brief: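 CYP19 enzyme. Compound pre-incubated 10 min with an NADPH-regenerating system (NADP+, glucose 6-phosphate, G6PDH, MgCl2, albumin) in 50 mM potassium phosphate pH 7.4. Enzyme and 0.4 μM dibenzylfluorescein substrate then added, 30 min at 37 °C. Quenched with 2 N NaOH and incubated a further 2 h at 37 °C. Fluorescence read at ex 485/em 530 nm. Compound tested at 50 μM.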

HEK293 [4] = assay: Inhibition of TNF-alpha-induced NFkappaB activation in human HEK293 cells at 50 uM after 6 hrs by luciferase assay relative to control; assay type: cell-based
Method in brief: (§1)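 Cells incubated 6 h with TNFα plus test compound, then luciferase activity measured. Results expressed as percent of TNFα-treated control. Screening concentration 50 μM.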

[5] = biological target: T2, Nitric oxide synthase, inducible (Mus musculus) (UniProt P29477); assay: Inhibition of iNOS-mediated nitric oxide production in LPS-stimulated mouse RAW 264.7 cells assessed as cell survival at 50 uM pretreated 15 mins before LPS challenge measured after 20 hrs relative to control; assay type: cell-based
T2 sequence (whole entry): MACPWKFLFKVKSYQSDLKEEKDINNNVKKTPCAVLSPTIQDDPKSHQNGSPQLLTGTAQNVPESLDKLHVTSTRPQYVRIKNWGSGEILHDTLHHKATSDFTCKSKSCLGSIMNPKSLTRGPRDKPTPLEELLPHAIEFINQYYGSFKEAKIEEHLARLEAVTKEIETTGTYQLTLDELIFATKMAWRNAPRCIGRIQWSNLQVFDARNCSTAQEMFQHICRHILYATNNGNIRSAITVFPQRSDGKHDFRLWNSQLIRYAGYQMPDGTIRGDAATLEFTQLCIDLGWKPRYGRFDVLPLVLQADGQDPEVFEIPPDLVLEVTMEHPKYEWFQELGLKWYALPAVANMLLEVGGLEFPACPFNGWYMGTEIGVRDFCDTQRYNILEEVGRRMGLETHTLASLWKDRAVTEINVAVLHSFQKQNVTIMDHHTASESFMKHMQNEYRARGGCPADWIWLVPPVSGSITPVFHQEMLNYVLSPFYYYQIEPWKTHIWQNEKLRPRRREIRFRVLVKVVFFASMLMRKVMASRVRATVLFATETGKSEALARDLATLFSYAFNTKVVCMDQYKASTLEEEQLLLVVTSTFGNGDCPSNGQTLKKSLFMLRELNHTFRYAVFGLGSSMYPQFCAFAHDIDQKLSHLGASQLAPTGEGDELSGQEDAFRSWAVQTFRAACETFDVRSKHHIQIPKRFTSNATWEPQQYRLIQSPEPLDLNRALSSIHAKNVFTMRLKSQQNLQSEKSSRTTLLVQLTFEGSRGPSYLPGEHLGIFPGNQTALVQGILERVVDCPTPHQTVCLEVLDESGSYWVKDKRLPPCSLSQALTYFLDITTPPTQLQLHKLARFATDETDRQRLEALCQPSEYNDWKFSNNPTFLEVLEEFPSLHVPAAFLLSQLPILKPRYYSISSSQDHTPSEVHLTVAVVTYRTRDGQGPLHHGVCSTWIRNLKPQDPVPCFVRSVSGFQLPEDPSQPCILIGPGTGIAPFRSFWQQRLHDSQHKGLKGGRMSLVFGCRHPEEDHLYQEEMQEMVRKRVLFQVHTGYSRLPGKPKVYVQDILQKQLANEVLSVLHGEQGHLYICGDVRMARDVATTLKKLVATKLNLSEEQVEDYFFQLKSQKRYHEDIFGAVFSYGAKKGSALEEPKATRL
Method in brief: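 RAW 264.7 cells were incubated at 37°C, 5% CO2 for 24 h. They were then exposed to compound for 15 min before LPS (1 μg/mL) was added for 20 h. Cytotoxicity was measured by SRB staining under the same conditions. Survival is expressed as % relative to vehicle-treated controls at 50 μM.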

[6] = biological target: T2, Nitric oxide synthase, inducible (Mus musculus); assay: Inhibition of iNOS-mediated nitric oxide production in LPS-stimulated mouse RAW 264.7 cells at 50 uM pretreated 15 mins before LPS challenge measured after 20 hrs relative to control; assay type: cell-based
Method in brief: (§2)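 RAW 264.7 cells cultured 24 h at 37°C, then given serially diluted compounds for 15 min before LPS (1 μg/mL) for 20 h. Nitrite in the medium measured with Griess reagent at 540 nm against a sodium nitrite standard curve. Cytotoxicity checked by SRB under the same conditions.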

[7] = biological target: NAD(P)H dehydrogenase [quinone] 1 (Mus musculus) (UniProt Q64669); assay: Induction of quinone reductase 1 activity in mouse Hepa-1c1c7 cells at 50 uM by MTT assay relative to untreated control; assay type: cell-based
Method in brief: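 Hepa 1c1c7 murine hepatoma cells treated with compound at 50 μM. QR1 measured by NADPH-dependent, menadiol-mediated reduction of MTT to formazan. Protein measured by crystal violet staining of identical plates. Specific activity is nmol formazan per mg protein per min. Induction ratio is treated versus DMSO-treated control.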

[8] = biological target: NAD(P)H dehydrogenase [quinone] 1 (Mus musculus) (UniProt Q64669); assay: Induction of quinone reductase 1 in mouse Hepa 1c1c7 cells assessed as concentration of compound required to double enzyme activity by MTT assay; assay type: cell-based
Method in brief: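 Dose-response in Hepa 1c1c7 cells, run for substances with induction ratio >2 at 50 μM. QR1 activity measured as menadiol-mediated, NADPH-dependent MTT reduction to formazan, normalised to crystal violet protein content. CD is the concentration that doubles specific activity relative to DMSO control.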

[9] = Inhibition of TNF-alpha-induced NFkappaB activation in human HEK293 cells after 6 hrs by luciferase assay; assay type: cell-based; settings: HEK293, 6 h; method in brief: as §1
[10] = biological target: T3, Nitric oxide synthase, inducible (Mus musculus, UniProt P29477); assay: Inhibition of iNOS-mediated nitric oxide production in LPS-stimulated mouse RAW 264.7 cells pretreated 15 mins before LPS challenge measured after 20 hrs relative to control; assay type: cell-based; method in brief: as §2
T3 sequence (P29477 whole entry): T2 sequence (whole entry)

MCF7 [11] = assay: Antiproliferative activity against human MCF7 cells after 72 hrs by SRB assay; assay type: functional, cell-based; settings: MCF7, 72 h
Method in brief: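 MCF7 cells, 1 × 10^4 per well, plated directly onto compounds and incubated 72 h at 37°C, 5% CO2. Fixed with 10% TCA, stained with 0.4% SRB in 1% acetic acid. Bound dye dissolved in 10 mM Tris pH 10.0, absorbance read at 515 nm. Survival expressed relative to DMSO-treated controls.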

NAD(P)H dehydrogenase [quinone] 1 (Mus musculus), sequence (Q64669 whole entry): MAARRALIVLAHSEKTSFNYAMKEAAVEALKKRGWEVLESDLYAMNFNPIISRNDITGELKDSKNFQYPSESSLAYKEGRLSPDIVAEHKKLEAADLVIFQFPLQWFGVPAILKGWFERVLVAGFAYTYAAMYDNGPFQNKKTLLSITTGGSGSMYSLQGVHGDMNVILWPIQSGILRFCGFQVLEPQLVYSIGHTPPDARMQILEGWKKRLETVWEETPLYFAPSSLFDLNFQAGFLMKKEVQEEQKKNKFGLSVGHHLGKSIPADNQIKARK

Structure (SMILES)	Survival [1] [%]	Survival (HEK293 [2]) [%]	viability at 50 µM (MCF7 [3]) [%]	inhibition at 50 µM (Aromatase) [%]	inhibition (HEK293 [4]) [%]	Survival [5] [%]	inhibition [6] [%]	Ratio [7]	CD [8] [µM]	IC50 [9] [µM]	IC50 [10] [µM]	IC50 (MCF7 [11]) [µM]
O=C(O)[C@@H]1Cc2c([nH]c3ccccc23)CN1CC1CC1	90.7	234	108	30.2	33.7	135	-7	2.4	27.6	–	–	–
C=CCOC(=O)N1Cc2[nH]c3ccccc3c2C[C@H]1C(=O)O	82.9	109	–	38.4	35.6	135	-6.3	2.4	26.5	–	–	–
COC(=O)[C@H]1Cc2c([nH]c3ccccc23)CN1Cc1ccccc1	96.8	77.1	–	38.4	54.4	81.2	74.7	1.2	–	44.2	32.9	–
C#CCN1Cc2[nH]c3ccccc3c2C[C@@H]1C(=O)OC	77.2	227	–	31.7	43.6	114	41.1	2	50	–	–	–
COC(=O)[C@@H]1Cc2c([nH]c3ccccc23)CN1C(=O)NC1CCCCC1	71.5	111	26.3	33	44.7	79	53.8	1.1	–	–	41.1	35.8
O=C(O)[C@H]1Cc2c([nH]c3ccccc23)CN1S(=O)(=O)c1ccc(Br)cc1	88.3	252	91.2	32.3	50.9	103	56.2	1.3	–	–	46.1	–
COC(=O)[C@H]1Cc2c([nH]c3ccccc23)CN1	115	60.3	–	14.3	58.4	116	7.2	1.1	–	22.1	–	–
C=CCOC(=O)N1Cc2[nH]c3ccccc3c2C[C@@H]1C(=O)OC	77.3	97.6	69.5	35.1	50.7	91.6	57.1	2.8	15.9	–	27.7	–
O=C(O)[C@@H]1Cc2c([nH]c3ccccc23)CN1Cc1ccccc1	105	49.1	–	28	59.5	119	6.9	2.4	8.1	21.4	–	–
Cc1ccc(S(=O)(=O)N[C@@H](Cc2ccccc2)C(=O)CCl)cc1 [TPCK]	–	–	–	–	–	–	–	–	–	4.9	–	–
COC(=O)[C@@H]1Cc2c([nH]c3ccccc23)CN1Cc1ccccc1	100	28.8	–	31.5	60.4	85.9	68.2	1.6	–	30.7	32	–
O=C(O)[C@@H]1Cc2c([nH]c3ccccc23)CN1S(=O)(=O)c1ccc(Br)cc1	97.8	247	77	23.2	55.4	80.6	50	1.3	–	–	49.7	–
CCCCCNC(=O)N1Cc2[nH]c3ccccc3c2C[C@@H]1C(=O)OC	12.7	140	50.5	11.1	62.1	90.5	36.2	4.3	0.2	15.9	–	–
COC(=O)[C@H]1Cc2c([nH]c3ccccc23)CN1C(=O)NC(C)C	77	143	66.1	32.6	73.7	89.4	16.2	2.7	8.6	21.2	–	–
CC[C@@]1(O)C(=O)OCc2c1cc1n(c2=O)Cc2cc3ccccc3nc2-1 [CAMPTOTHECIN]	–	–	–	–	–	–	–	–	–	–	–	0.056
COC(=O)[C@@H]1Cc2c([nH]c3ccccc23)CN1	125	38.6	–	18.3	58.3	104	12.5	1.1	–	38.9	–	–
C#CCN1Cc2[nH]c3ccccc3c2C[C@H]1C(=O)O	91.9	228	112	30.5	50.2	126	7	2.2	18.7	–	–	–

Reference: ChEMBL document CHEMBL1914395, “Design, synthesis, and biological evaluation of callophycin A and analogues as potential chemopreventive and anticancer agents” (Bioorg Med Chem, 2011)
